Where only a bound is given, the exact number is not on record here.

The experiment relates to Trypanosoma brucei brucei. Nature of the experiment: Antitrypanosomal activity against Trypanosoma brucei brucei BF427 measured after 48 hrs by Alamar blue assay. Format: functional, organism-based. Particulars: BF427, 48 h. The method in brief: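 Bloodstream T. brucei BF427 cultured in HMI-9 medium. Exposed to serial 3-fold compound dilutions in triplicate, read with Alamar Blue at 48 h. Pentamidine isethionate control in every assay.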
For orientation: Resazurin is reduced to fluorescent resorufin, in cell work by metabolically active cells.
Usually EC50 stands for the concentration needed to bring the measured effect to its halfway point. As for `COc1cccc(N2C(=O)CN(Cc3ccccc3)C2=S)c1`, the concentration giving a half-maximal response (EC50) was above 10000 nM.
Then `COc1ccc(N2C(=O)CN(Cc3ccccc3)C2=S)cc1Cl`, with 346 nM; and `CN(C)c1ccc(N2C(=O)CN(Cc3ccccc3)C2=S)cc1F`, with 125 nM.
In turn, `CC(=O)c1ccc(N2C(=O)CN(Cc3ccccc3)C2=S)cc1` registered a half-maximal effective concentration (EC50) above 10000 nM.
`COc1ccc(N2C(=O)CN(Cc3ccc(Cl)cc3)C2=S)cc1Cl` came in with a 50% effective concentration (EC50) of 853 nM.
`CN(C)c1ccc(N2C(=O)CN(Cc3ccccc3)C2=S)cc1` had a concentration for a half-maximal effect (EC50) of 1500 nM.
`O=C1CN(Cc2ccccc2)C(=S)N1c1ccc(Cl)cc1` had an EC50 above 10000 nM.
Molecule `O=C1CN(Cc2ccccc2)C(=S)N1c1ccc(Cl)c(C(F)(F)F)c1` came in with an EC50 above 10000 nM.
Under `COc1ccc(N2C(=O)CN(Cc3ccc(F)c(C#N)c3)C2=S)cc1Cl` stands above 20000 nM; under `COc1ccc(N2C(=O)CN(Cc3ccccc3)C2=S)cc1N(C)C`, 431 nM; under `O=C1CN(Cc2ccccc2)C(=S)N1c1ccccc1`, above 10000 nM.
Under `COc1ccc(N2C(=O)CN(Cc3ccc(F)c(F)c3)C2=S)cc1Cl` stands 313 nM; under `COc1ccc(N2C(=O)CN(Cc3ccccc3)C2=S)c(OC)c1`, 637 nM.
In the case of `COc1ccc(N2C(=O)CN(Cc3cccc(F)c3)C2=S)cc1Cl`, the midpoint of the response, the EC50, lay at 968 nM.
In turn, `O=C1CN(Cc2ccccc2)C(=S)N1c1ccc(O)cc1` came in with a concentration giving a half-maximal response (EC50) above 10000 nM.
Regarding `COc1ccc(N2C(=O)CN(Cc3ccc(F)cc3)C2=S)cc1Cl`, the EC50 is 52 nM.
Take `O=C1CN(Cc2ccccc2)C(=S)N1c1ccccc1Cl`: the EC50 was above 20000 nM.
`COc1ccc(N2C(=O)CN(Cc3ccc(F)cc3F)C2=S)cc1Cl` gave a concentration giving a half-maximal response (EC50) of 63 nM.
In the case of `COc1ccc(N2C(=O)CN(Cc3ccc(F)cc3C(F)(F)F)C2=S)cc1Cl`, the EC50 was determined as 924 nM.
Turning to `COc1cc(N2C(=O)CN(Cc3ccccc3)C2=S)cc(OC)c1OC`, the EC50 was above 10000 nM.
Under `O=C1CN(Cc2ccccc2)C(=S)N1c1ccc(F)c(Cl)c1` stands above 10000 nM.
For the molecule `COc1ccc(N2C(=O)CN(Cc3ccc(F)cc3[N+](=O)[O-])C2=S)cc1Cl`, the EC50 was 350 nM.
Take `O=C1CN(Cc2ccccc2)C(=S)N1c1cc(C(F)(F)F)cc(C(F)(F)F)c1`: the EC50 is above 10000 nM.
Under `COc1ccc(CN2CC(=O)N(c3ccc(OC)c(Cl)c3)C2=S)cc1` stands above 20000 nM; under `COc1ccc(N2C(=O)CN(Cc3ccccc3)C2=S)cc1`, above 10000 nM; under `COC(=O)c1ccc(CN2CC(=O)N(c3ccc(OC)c(Cl)c3)C2=S)cc1`, above 20000 nM.
For `COc1ccc(N2C(=O)CN(Cc3cccnc3)C2=S)cc1Cl`, the concentration giving a half-maximal response (EC50) was found to be 3000 nM. In other words, the single-digit micromolar range.
The molecule `CN(C)c1ccc(N2C(=O)CN(Cc3ccccc3)C2=S)cc1Cl` came in with a concentration for a half-maximal effect (EC50) of 16 nM. Compared with the last molecule, the EC50 is about 190-fold lower.
As for `O=C(O)c1ccc(N2C(=O)CN(Cc3ccccc3)C2=S)cc1`, the 50% effective concentration (EC50) was above 10000 nM.
`COc1ccc(N2C(=O)CN(Cc3ccc(C)cc3)C2=S)cc1Cl` registered an EC50 of 1550 nM.
In turn, `COc1ccc(N2C(=O)CN(Cc3ccccc3)C2=S)cc1OC` registered a concentration for a half-maximal effect (EC50) of 161 nM.
In the case of `CC(C)c1ccc(N2C(=O)CN(Cc3ccccc3)C2=S)cc1`, the 50% effective concentration (EC50) was above 10000 nM.
The molecule `O=C1CN(Cc2ccccc2)C(=S)N1c1cc(Cl)ccc1F` had a 50% effective concentration (EC50) above 10000 nM.
In turn, `COc1ccc(N2C(=O)CN(Cc3ccc(F)cc3OC)C2=S)cc1Cl` displayed an EC50 of 191 nM.
As for `O=C1CN(Cc2ccccc2)C(=S)N1c1ccc(F)cc1`, the EC50 was above 10000 nM.
As to `COc1ccc(Cl)cc1N1C(=O)CN(Cc2ccccc2)C1=S`, the EC50 was above 10000 nM.
Under `COc1ccc(N2C(=O)CN(Cc3ccc(C(F)(F)F)cc3)C2=S)cc1Cl` stands above 20000 nM.
Then `O=C1CN(Cc2ccccc2)C(=S)N1c1cccc(Cl)c1`, with above 20000 nM.
Then `COc1ccc(N2C(=O)CN(Cc3ccc(C#N)cc3)C2=S)cc1Cl`, with 17800 nM; and `COc1cc(N2C(=O)CN(Cc3ccccc3)C2=S)ccc1N(C)C`, with 13 nM; and `N=C(N)c1ccc(OCCCCCOc2ccc(C(=N)N)cc2)cc1`, with 1.15 nM.

The values are drawn from ChEMBL document CHEMBL4190338, “1-Benzyl-3-aryl-2-thiohydantoin Derivatives as New Anti-Trypanosoma brucei Agents: SAR and in Vivo Efficacy” (ACS Med Chem Lett, 2017).
